Laboratory results from ChEMBL document CHEMBL4028845, “Design, Synthesis, and Properties of a Potent Inhibitor of Pseudomonas aeruginosa Deacetylase LpxC” (J Med Chem, 2017).
≈ marks a conversion by molar mass, not a printed value.

What was measured:
Pseudomonas aeruginosa [1] = experiment: Antibacterial activity against Pseudomonas aeruginosa clinical isolate after 18 to 24 hrs; assay type: functional
[2] = target: T1, UDP-3-O-acyl-N-acetylglucosamine deacetylase (Pseudomonas aeruginosa (strain ATCC 15692 / PAO1 / 1C / PRS 101 / LMG12228), UniProt P47205); experiment: Inhibition of Pseudomonas aeruginosa LpxC using UDP-3-O-(R-hydroxydecanoyl)-N-acetylglucosamine as substrate preincubated for 30 mins followed by substrate addition measured after 20 mins by LC-MS/MS analysis
T1 sequence (P47205 whole entry): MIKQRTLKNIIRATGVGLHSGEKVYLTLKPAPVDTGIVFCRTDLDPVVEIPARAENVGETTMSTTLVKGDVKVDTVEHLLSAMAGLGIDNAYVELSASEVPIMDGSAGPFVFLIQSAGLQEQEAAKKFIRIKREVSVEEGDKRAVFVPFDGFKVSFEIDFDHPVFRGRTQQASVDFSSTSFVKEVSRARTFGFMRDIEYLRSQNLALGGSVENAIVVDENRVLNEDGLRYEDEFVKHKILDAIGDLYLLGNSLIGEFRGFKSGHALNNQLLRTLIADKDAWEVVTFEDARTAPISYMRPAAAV

Pseudomonas aeruginosa [3] = experiment: Antibacterial activity against Pseudomonas aeruginosa PAO1 K767 after 18 to 24 hrs; assay type: functional
How it was run: (§1)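 Broth MIC per CLSI guidelines in cation-adjusted Mueller Hinton broth. Compounds were dissolved and serially diluted in DMSO (carbapenems in water) before addition to plates. Incubation was at 37 °C for 18−24 h. MIC is the lowest concentration preventing visible growth. MIC50/MIC90 are the concentrations inhibiting 50% or 90% of isolates tested.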

Pseudomonas aeruginosa [4] = experiment: Antibacterial activity against mexAB-oprM deficient Pseudomonas aeruginosa K1119 after 18 to 24 hrs; assay type: functional; how it was run: as §1
Pseudomonas aeruginosa [5] = experiment: Antibacterial activity against hypersusceptible Pseudomonas aeruginosa Z61 after 18 to 24 hrs; assay type: functional; how it was run: as §1
Acinetobacter baumannii = experiment: Antibacterial activity against Acinetobacter baumannii NB48015 after 18 to 24 hrs; assay type: functional; how it was run: as §1
Alcaligenes = experiment: Antibacterial activity against Alcaligenes xylosus NB56002 after 18 to 24 hrs; assay type: functional; how it was run: as §1
Burkholderia cepacia = experiment: Antibacterial activity against Burkholderia cepacia NB49016 after 18 to 24 hrs; assay type: functional; how it was run: as §1
[6] = test system: Stenotrophomonas maltophilia; experiment: Antibacterial activity against Stenotrophomonas maltophilia NB55011 after 18 to 24 hrs; assay type: functional; how it was run: as §1
Klebsiella aerogenes = experiment: Antibacterial activity against Enterobacter aerogenes NB24004 after 18 to 24 hrs; assay type: functional; how it was run: as §1
Klebsiella oxytoca = experiment: Antibacterial activity against Klebsiella oxytoca NB30007 after 18 to 24 hrs; assay type: functional; how it was run: as §1
Proteus mirabilis = experiment: Antibacterial activity against Proteus mirabilis NB32022 after 18 to 24 hrs; assay type: functional; how it was run: as §1
[7] = Solubility of the compound at pH 6.8 by high throughput screening assay; assay type: physicochemical; conditions: buffer
[8] = Cytotoxicity against human K562 cells assessed as reduction in cell viability after 72 hrs by WST1 assay; assay type: cell-based
How it was run: (§2)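 Cells were grown and assayed in medium with 10% heat-inactivated FBS and exposed to compound for 72 h. Metabolic activity was read as WST-1 cleavage to formazan at A450, with puromycin as positive control. CC50 (50% reduction in viability) was calculated from dose-response curves.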

[9] = Cytotoxicity against human HepG2 cells assessed as reduction in cell viability after 72 hrs by WST1 assay; assay type: cell-based; how it was run: as §2

Compound	MIC50 (Pseudomonas aeruginosa [1]) [µg/mL]	MIC90 (Pseudomonas aeruginosa [1]) [µg/mL]	IC50 [2] [nM]	MIC (Pseudomonas aeruginosa [3]) [µg/mL]	MIC (Pseudomonas aeruginosa [4]) [µg/mL]	MIC (Pseudomonas aeruginosa [5]) [µg/mL]	further results
CCN1CCN(C(=O)N[C@@H](C(=O)N[C@@H]2C(=O)N3[C@@H]2SC(C)(C)[C@@H]3C(=O)O)c2ccccc2)C(=O)C1=O [PIPERACILLIN]	32 (≈ 61.8 µM)	> 128					
C[C@@H](N)[C@H](NC(=O)COc1ccc(N2CCCC2=O)cc1)C(=O)NO			342	> 128	> 128	> 128	
O=C(O)c1cn(C2CC2)c2cc(N3CCNCC3)c(F)cc2c1=O [CIPROFLOXACIN]							MIC (Acinetobacter baumannii): 0.5 µg/mL (≈ 1.51 µM); MIC (Alcaligenes): 2 µg/mL (≈ 6.04 µM); MIC (Burkholderia cepacia): 0.5 µg/mL (≈ 1.51 µM); MIC [6]: 0.5 µg/mL (≈ 1.51 µM); MIC (Klebsiella aerogenes): > 16 µg/mL; MIC (Klebsiella oxytoca): ≤ 0.03 µg/mL; MIC (Proteus mirabilis): ≤ 0.03 µg/mL
CC[C@H]1OC(=O)[C@H](C)[C@@H](O[C@H]2C[C@@](C)(OC)[C@@H](O)[C@H](C)O2)[C@H](C)[C@@H](O[C@@H]2O[C@H](C)C[C@H](N(C)C)[C@H]2O)[C@](C)(O)C[C@@H](C)CN(C)[C@H](C)[C@@H](O)[C@]1(C)O [AZITHROMYCIN]	16 (≈ 21.4 µM)	> 128					
CC#CCOc1ccc(C(=O)N[C@H](C(=O)NO)[C@@H](C)N)cc1			19.7	2 (≈ 6.55 µM)	0.25 (≈ 0.819 µM)	0.5 (≈ 1.64 µM)	solubility ([7]; read-out: solubility): 295 µg/mL; CC50 at 72 h [8]: > 419 µM; CC50 at 72 h [9]: > 419 µM
NCC[C@H](O)C(=O)N[C@@H]1C[C@H](N)[C@@H](O[C@H]2O[C@H](CN)[C@@H](O)[C@H](O)[C@H]2O)[C@H](O)[C@H]1O[C@H]1O[C@H](CO)[C@@H](O)[C@H](N)[C@H]1O [AMIKACIN]	16 (≈ 27.3 µM)	> 128					
CC#CCOc1ccc(C(=O)N[C@H](C(=O)NO)[C@@H](N)C(F)(F)F)cc1			39	16 (≈ 44.5 µM)	0.25 (≈ 0.696 µM)	1 (≈ 2.78 µM)	
CCc1ccc(-c2ccc(C(=O)N[C@H](C(=O)NO)[C@@H](C)NCC(=O)N3CCNC(=O)C3)cc2)cc1				16 (≈ 33.2 µM)	0.125 (≈ 0.26 µM)	1 (≈ 2.08 µM)	
C[C@@H](NCC(=O)N1CCNC(=O)C1)[C@H](NC(=O)c1ccc(C#Cc2ccccc2)cc1)C(=O)NO			4.19	32 (≈ 67 µM)	0.5 (≈ 1.05 µM)	4 (≈ 8.38 µM)	solubility [7]: 0.392 µM; CC50 at 72 h [8]: > 100 µM
C[C@@H](O)[C@H]1C(=O)N2C(C(=O)O)=C(S[C@@H]3CN[C@H](C(=O)N(C)C)C3)[C@H](C)[C@H]12 [MEROPENEM]	2 (≈ 5.22 µM)	32 (≈ 83.4 µM)					
CC1(C)S[C@@H]2[C@H](NC(=O)[C@H](C(=O)O)c3ccsc3)C(=O)N2[C@H]1C(=O)O [TICARCILLIN]	128 (≈ 333 µM)	> 128					
C[C@@H](O)[C@H]1C(=O)N2C(C(=O)O)=C(SCCNC=N)C[C@H]12 [IMIPENEM ANHYDROUS]	2 (≈ 6.68 µM)	16 (≈ 53.4 µM)					
CC#CCOc1ccc(C(=O)N[C@H](C(=O)NO)[C@H](N)C2CC2)cc1			362	32 (≈ 96.6 µM)	2 (≈ 6.04 µM)	4 (≈ 12.1 µM)	
CC#CCOc1ccc(C(=O)N[C@H](C(=O)NO)[C@H](N)C(C)C)cc1			900	> 128	16 (≈ 48 µM)	32 (≈ 96 µM)	
COLISTIN	0.5	2					
